{"source": "ChEMBL document CHEMBL3098122", "about": "“Synthesis, biological activity and structure-activity relationships of new benzoic acid-based protein tyrosine phosphatase inhibitors endowed with insulinomimetic effects in mouse C2C12 skeletal muscle cells” (Eur J Med Chem, 2014)", "key": {"Homo sapiens [1]": {"organism": "Homo sapiens", "assay": "Selectivity ratio of IC50 for human recombinant LMW-PTP IF2 to IC50 for human recombinant PTP1B"}, "[2]": {"molecular_target": "T1, Tyrosine-protein phosphatase non-receptor type 1 (Homo sapiens, UniProt P18031)", "T1 sequence (P18031 whole entry)": "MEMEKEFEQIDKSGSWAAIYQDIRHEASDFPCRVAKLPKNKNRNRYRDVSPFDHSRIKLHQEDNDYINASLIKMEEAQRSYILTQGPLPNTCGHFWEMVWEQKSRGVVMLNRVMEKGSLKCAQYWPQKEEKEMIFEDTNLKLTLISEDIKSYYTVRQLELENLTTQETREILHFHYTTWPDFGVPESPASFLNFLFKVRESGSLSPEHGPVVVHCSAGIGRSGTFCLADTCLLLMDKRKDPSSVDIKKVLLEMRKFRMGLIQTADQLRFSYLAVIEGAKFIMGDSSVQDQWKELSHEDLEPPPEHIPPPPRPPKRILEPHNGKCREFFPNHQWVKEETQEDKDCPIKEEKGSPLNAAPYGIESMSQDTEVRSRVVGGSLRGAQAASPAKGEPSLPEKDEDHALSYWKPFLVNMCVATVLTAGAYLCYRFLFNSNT", "assay": "Noncompetitive inhibition of human recombinant PTP1B expressed in Escherichia coli TB1 using p-nitrophenylphosphate as substrate by Double reciprocal plot analysis", "procedure,_shortened": "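PTP1B (human, GST fusion from pGEX-2T in E. coli TB1, thrombin-cleaved, gel-filtered) assayed at 37 °C, pH 7.0 β,β-dimethylglutarate buffer with 1 mM EDTA and 5 mM DTT, p-nitrophenylphosphate at seven final concentrations (0.5–25 mM) with increasing inhibitor; KOH-stopped, A400. Inhibition type from double reciprocal plots; Ki from apparent Km vs inhibitor concentration; triplicate initial rates.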"}, "[3]": {"molecular_target": "T2, Low molecular weight phosphotyrosine protein phosphatase (Homo sapiens, UniProt P24666)", "T2 sequence (P24666 whole entry)": "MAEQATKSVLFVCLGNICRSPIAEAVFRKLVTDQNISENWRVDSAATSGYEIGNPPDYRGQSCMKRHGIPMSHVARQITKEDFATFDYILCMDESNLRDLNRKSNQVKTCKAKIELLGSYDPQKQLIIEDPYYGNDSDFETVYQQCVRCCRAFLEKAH", "assay": "Inhibition of human recombinant LMW-PTP IF2 expressed in Escherichia coli TB1 using p-nitrophenylphosphate as substrate"}, "[4]": {"molecular_target": "T3, Tyrosine-protein phosphatase non-receptor type 1 (Mus musculus) (UniProt P35821)", "T3 sequence (whole entry)": "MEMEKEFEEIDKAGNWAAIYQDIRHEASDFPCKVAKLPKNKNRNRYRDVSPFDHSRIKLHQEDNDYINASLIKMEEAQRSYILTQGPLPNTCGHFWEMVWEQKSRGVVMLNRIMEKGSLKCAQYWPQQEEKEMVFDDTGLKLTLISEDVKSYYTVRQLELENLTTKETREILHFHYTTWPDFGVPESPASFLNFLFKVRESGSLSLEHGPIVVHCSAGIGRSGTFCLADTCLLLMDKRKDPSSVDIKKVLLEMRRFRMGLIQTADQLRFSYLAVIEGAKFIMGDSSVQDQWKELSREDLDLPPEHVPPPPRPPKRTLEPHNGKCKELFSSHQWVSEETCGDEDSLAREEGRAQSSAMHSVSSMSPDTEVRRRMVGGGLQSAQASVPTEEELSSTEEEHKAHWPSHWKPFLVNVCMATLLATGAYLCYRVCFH", "assay": "Inhibition of PTP1B in mouse C2C12 cells assessed as increase of insulin receptor beta phosphorylation at 25 uM after 90 mins", "assay_type": "cell-based", "procedure,_shortened": "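Differentiated, 20 h serum-starved C2C12 myotubes exposed to 25 µM compound (DMSO 1.2% final) for 90 min at 37 °C, insulin 10 nM 30 min as positive control; lysates run on SDS-PAGE, Western blot for phospho-insulin receptor β with actin loading control, densitometry; three replicates, p<0.05 versus control.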"}, "Homo sapiens [5]": {"organism": "Homo sapiens", "assay": "Selectivity ratio of IC50 for TC-PTP (unknown origin) to IC50 for human recombinant PTP1B", "procedure,_shortened": "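Commercial T-cell PTP assayed on p-nitrophenylphosphate at 37 °C, pH 7.0 β,β-dimethylglutarate buffer with 1 mM EDTA and 5 mM DTT; stopped with 1 M KOH, absorbance at 400 nm; IC50 from ratio of activity with and without inhibitor versus inhibitor concentration. Ratio lines pair this with recombinant human PTP1B measured the same way.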"}, "[6]": {"molecular_target": "T3, Tyrosine-protein phosphatase non-receptor type 1 (Mus musculus)", "assay": "Inhibition of PTP1B in mouse C2C12 cells assessed as increase of 2-deoxy-D-1,2-[3H]-glucose at 25 uM after 90 mins by beta-scintillation counting", "assay_type": "cell-based", "procedure,_shortened": "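Serum-starved differentiated C2C12 myotubes treated 90 min with 25 µM compound (1.2% DMSO) or 30 min with 10 nM insulin, then 0.1 µCi 2-deoxy-D-[1,2-3H]glucose in Ringer-Hepes for 15 min at 37 °C; cold PBS wash, 0.2 M NaOH lysis, scintillation counting normalized to Bradford protein; three replicates.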"}, "Homo sapiens [7]": {"organism": "Homo sapiens", "assay": "Selectivity ratio of IC50 for human recombinant LMW-PTP IF1 to IC50 for human recombinant PTP1B"}, "Homo sapiens [8]": {"organism": "Homo sapiens", "assay": "Selectivity ratio of IC50 for human recombinant LMW-PTP IF2 to IC50 for human recombinant LMW-PTP IF1"}, "[9]": {"molecular_target": "T4, Tyrosine-protein phosphatase non-receptor type 1 (Homo sapiens) (UniProt P18031)", "T4 sequence (whole entry)": "T1 sequence (P18031 whole entry)", "assay": "Reversible inhibition of human recombinant PTP1B expressed in Escherichia coli TB1 using p-nitrophenylphosphate as substrate assessed as residual activity at 25 times IC50 after 1 hr measured after 400 fold dilution", "procedure,_shortened": "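Reversibility: PTP1B preincubated 1 h at 37 °C with at least 25-fold […], DMSO in controls; mixture then diluted 400-fold in assay buffer and residual activity measured on p-nitrophenylphosphate; three replicates, mean ± SE.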"}, "[10]": {"molecular_target": "T2, Low molecular weight phosphotyrosine protein phosphatase", "assay": "Inhibition of human recombinant LMW-PTP IF1 expressed in Escherichia coli TB1 using p-nitrophenylphosphate as substrate"}, "[11]": {"molecular_target": "T5, Tyrosine-protein phosphatase non-receptor type 2 (Homo sapiens, UniProt P17706)", "T5 sequence (P17706 whole entry)": "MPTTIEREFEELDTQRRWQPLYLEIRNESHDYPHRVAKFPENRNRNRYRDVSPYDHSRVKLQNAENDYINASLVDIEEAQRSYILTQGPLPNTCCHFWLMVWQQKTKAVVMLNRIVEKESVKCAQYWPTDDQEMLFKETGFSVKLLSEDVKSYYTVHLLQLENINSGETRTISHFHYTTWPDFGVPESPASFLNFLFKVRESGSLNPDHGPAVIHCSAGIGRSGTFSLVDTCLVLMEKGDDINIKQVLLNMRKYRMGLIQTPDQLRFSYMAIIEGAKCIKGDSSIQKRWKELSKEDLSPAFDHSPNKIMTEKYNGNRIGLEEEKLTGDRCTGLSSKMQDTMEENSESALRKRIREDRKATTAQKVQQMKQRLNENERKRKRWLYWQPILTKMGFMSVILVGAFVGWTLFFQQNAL", "assay": "Inhibition of TC-PTP (unknown origin) purchased from New England Biolabs using p-nitrophenylphosphate as substrate"}, "[12]": {"assay": "Cytotoxicity against mouse C2C12 cells expressing PTP1B, TC-PTP, LMW-PTP and insulin receptor assessed as cell viability after 2 hrs by MTT assay", "assay_type": "cell-based", "design": "concentration or dose not given beside the values", "details": "read-out: Activity", "procedure,_shortened": "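C2C12 myoblasts differentiated 4 days in DMEM with 2% horse serum, serum-starved 20 h; myotubes then given MTT (0.5 mg/ml final) for 2 h at 37 °C, lysed in DMSO, formazan read at 570 nm; three replicates relative to control.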"}, "[13]": {"molecular_target": "T1, Tyrosine-protein phosphatase non-receptor type 1", "assay": "Inhibition of human recombinant PTP1B expressed in Escherichia coli TB1 using p-nitrophenylphosphate as substrate"}}, "note": "Calls of active or inactive are those of the source. The rule behind the calls is not given here.", "data": [{"smiles": "COc1cc(/C=C2\\SC(=O)N(Cc3ccc(C(=O)O)cc3)C2=O)ccc1OCCc1ccccc1", "values": [{"measurement": "Ratio IC50", "setting": "Homo sapiens [1]", "result": "> 2"}, {"measurement": "Ki", "setting": "[2]", "result": 1.4, "unit": "µM"}, {"measurement": "IC50", "setting": "[3]", "result": "> 50", "unit": "µM"}, {"measurement": "inhibition", "setting": "[4]", "result": "Active"}, {"measurement": "Ratio IC50", "setting": "Homo sapiens [5]", "result": 2}, {"measurement": "inhibition", "setting": "[6]", "result": "Active"}, {"measurement": "Ratio IC50", "setting": "Homo sapiens [7]", "result": "> 2"}, {"measurement": "Ratio IC50", "setting": "Homo sapiens [8]", "result": "> 2"}, {"measurement": "Activity", "setting": "[9]", "result": 80, "unit": "%"}, {"measurement": "IC50", "setting": "[10]", "result": 10.8, "unit": "µM"}, {"measurement": "IC50", "setting": "[11]", "result": 3.5, "unit": "µM"}, {"measurement": "viability at 2 h", "setting": "[12]", "result": "≥ 80", "unit": "%"}, {"measurement": "IC50", "setting": "[13]", "result": 1.1, "unit": "µM"}]}]}
